The nature of series [1]: Drug uptake in human T24 cells xenografted in SCID mouse at 0.47 umol/kg formulated with 2% pluronic F-127 solution and measured at 24 hrs post injection by IVIS analysis. The series is classed as ADME, cell-based, T-24. Particulars: in vivo; call rule not given here. The essentials: (§1)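 SCID mice (3/group) bearing UMUC3 or T24 tumors of 4–5 mm injected with PS at 0.47 µmol/kg in Tween80 or Pluronic F-127. Tumor, liver and skin fluorescence followed by IVIS optical imaging (ex 675 nm, em 720) at several time points including 24 h.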
(In general: Xenograft models place foreign cells or tissue in a host animal.)

The nature of series [2]: Drug accumulation in lysosomes of human UM-UC-3 cells at 500 nM formulated with 2% pluronic F-127 solution after 24 hrs by lysosphere green based fluorimetry. Particulars: umuc3, 24 h, 0.5 µM. In kind it is ADME, subcellular, Lysosome.
The nature of series [3]: Drug accumulation in mitochondria of human UM-UC-3 cells at 500 nM formulated with 2% pluronic F-127 solution after 24 hrs by mitotracker red based fluorimetry. The series is classed as ADME. Particulars: umuc3, 24 h, 0.5 µM.
The subject of series [4] is UMUC3. Description: Photo-activated cytotoxicity against human UM-UC-3 cells assessed as reduction in cell viability preincubated for 24 hrs followed by 1 J/cm2 light irradiation and measured after 48 hrs formulated with 1% tween 80 solution by MTT assay. The series is classed as functional, cell-based. Particulars: UMUC3, light or radiation study. The gist of the method: (§2)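 Cells plated at 10k per well, allowed 24 h to adhere, then PS added in two-fold dilutions from 1 µM top for 24 h. Irradiated at 665 nm, 1.0 J/cm2 at 3.2 mW/cm2. Viability by MTT 48 h after PDT: about 2 h incubation, formazan dissolved in DMSO, absorbance at 570 nm.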

Series [5] can be described thus: Drug uptake in human UM-UC-3 cells assessed as increase in gray value intensity at 500 nM after 48 hrs in absence of gleevec by Hoechst 33342 staining based fluorescence microscopy. In kind it is ADME, cell-based. Particulars: umuc3, 24 h, 0.5 µM, in the assay text read “24 hrs” for “48 hrs”. The essentials:
(§3)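 Cells plated at 100k per well, grown to 80% confluency, refreshed, then incubated 24 h with PS at 500 nM with or without Gleevec 5 µM. Washed twice with PBS, Hoechst 33342 added, imaged by fluorescence microscopy; grey value normalized to cell number, triplicate groups and images.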

Series [6] is described as follows: Drug uptake in human UM-UC-3 cells xenografted in SCID mouse at 0.47 umol/kg formulated with 1% tween 80 solution and measured at 24 hrs post injection by IVIS analysis. The series is classed as ADME, cell-based, UMUC3. The conditions noted are these: in vivo. The essentials: as §1
The test system of series [7] is UMUC3. Description: Anti-tumor activity against human UM-UC-3 cells xenografted in SCID mouse assessed as tumor cure at 0.47 umol/kg, iv in presence of 135 J/cm2 light irradiation at 24 hrs post injection and measured at day 60. The series is classed as functional. The gist of the method: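 UMUC-3 cells implanted in right flank of SCID mice; at 4–5 mm tumors, PS given i.v. at 0.47 µmol/kg. Tumors exposed to 665 nm light, 135 J/cm2 at 75 mW/cm2, 24 h post-injection. Tumor regrowth monitored daily; mice euthanized at >400 mm3; tumor-free status scored at day 60.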

The nature of series [8]: Drug uptake in human T24 cells assessed as increase in gray value intensity at 1 uM pretreated for 24 hrs followed by compound washout and measured after 4 hrs by Hoechst 33342 staining based fluorescence microscopy. The series is classed as ADME, cell-based. Particulars: t-24, 4 h. The gist of the method: (§4)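 Cells pre-incubated 24 h with free erlotinib before PS addition. Legend describes PS at 1 uM or erlotinib at 3 uM for 4 h, then three warm PBS washes. Imaged by fluorescence microscopy; grey value per field normalized to cell count, triplicate wells, each imaged in triplicate.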

Series [9] in a line: Drug uptake in human T24 cells xenografted in SCID mouse at 0.47 umol/kg formulated with 1% tween 80 solution and measured at 24 hrs post injection by IVIS analysis. In kind it is ADME, cell-based, T-24. Particulars: in vivo. The essentials: as §1
Series [10] is described as follows: Drug accumulation in lysosomes of human UM-UC-3 cells at 500 nM formulated with 1% tween 80 solution after 24 hrs by lysosphere green based fluorimetry. In kind it is ADME, subcellular, Lysosome. Particulars: umuc3, 24 h, 0.5 µM.
The test system of series [11] is UMUC3. Description: Induction of oxidative stress in human UM-UC-3 cells assessed as increase in ROS production at 1 uM in presence of 1 J/cm2 light irradiation and measured at 20 min post light exposure by DCFDA-fluorescence based assay relative to control. In kind it is functional. The gist of the method: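 UMUC3 cells at 10k per well; after 24 h, PS added at 1 µM for 24 h (Tween80 formulation). DCFDA 1 µM for 20 min, fluorescence read (ex 492, em 517). Then 665 nm light, 1 J total at 3.2 mW/cm2, and read again. No-DCFDA background subtracted; 0.05% H2O2 control wells.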

The nature of series [12]: Drug accumulation in lysosomes of human T24 cells at 500 nM formulated with 1% tween 80 solution after 24 hrs by lysosphere green based fluorimetry. The series is classed as ADME, subcellular, Lysosome. Particulars: t-24, 24 h, 0.5 µM.
Series [13] relates to T-24. In words: Induction of apoptosis in human T24 cells assessed as increase in apoptotic cells at 1 uM in absence of light by Annexin V/propidium iodide-staining based flow cytometry. The series is classed as cell-based. The conditions noted are these: t-24, 1 µM.
Series [14] concerns UMUC3. In words: Induction of apoptosis in human UM-UC-3 cells assessed as increase in apoptotic cells at 1 uM in absence of light by Annexin V/propidium iodide-staining based flow cytometry. Particulars: umuc3, 1 µM. The series is classed as cell-based. On the technique in general: In flow cytometry, cells or beads pass a laser one at a time.
Series [15] is described as follows: Drug accumulation in mitochondria of human UM-UC-3 cells at 500 nM formulated with 1% tween 80 solution after 24 hrs by mitotracker red based fluorimetry. In kind it is ADME. The conditions noted are these: umuc3, 24 h, 0.5 µM.
Series [16] in a line: Stability at -4 degC for 2 months. The series is classed as physicochemical. Particulars: 1461 h. The gist of the method: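 Photosensitizer formulations in Tween80 or Pluronic F-127 were stored at -4 °C, alongside a -20 °C set, for two months. Stability was judged by visible precipitation and change in pH.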
The nature of series [17]: Stability at -20 degC for 2 months. In kind it is physicochemical. The conditions noted are these: 1461 h. The essentials:
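Formulated PS stored at -4 °C or -20 °C for two months; checked for precipitation and pH change.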

Series [18] concerns T-24. Description: Photo-activated cytotoxicity against human T24 cells assessed as reduction in cell viability preincubated for 24 hrs followed by 1 J/cm2 light irradiation and measured after 48 hrs formulated with 2% pluronic F-127 solution by MTT assay. In kind it is functional, cell-based. The conditions noted are these: T-24, light or radiation study. The essentials:
as §2
(Tetrazolium assays rely on reduction of a dye to a coloured formazan, in cell work by metabolically active cells.)

Series [19] has as its system UMUC3. In words: Photo-activated cytotoxicity against human UM-UC-3 cells assessed as reduction in cell viability preincubated for 24 hrs followed by 1 J/cm2 light irradiation and measured after 48 hrs formulated with 2% pluronic F-127 solution by MTT assay. In kind it is functional, cell-based. The conditions noted are these: UMUC3, light or radiation study. The gist of the method:
as §2

A short description of series [20]: Drug accumulation in mitochondria of human T24 cells at 500 nM formulated with 1% tween 80 solution after 24 hrs by mitotracker red based fluorimetry. In kind it is ADME. Particulars: t-24, 24 h, 0.5 µM.
Series [21] can be described thus: Drug accumulation in human UM-UC-3 cells at 500 nM formulated with 2% pluronic F-127 solution after 24 hrs by CARY-fluorimetry. The series is classed as ADME, cell-based. The conditions noted are these: umuc3, 24 h, 0.5 µM.
Series [22] in a line: Drug uptake in human UM-UC-3 cells xenografted in SCID mouse at 0.47 umol/kg formulated with 2% pluronic F-127 solution and measured at 24 hrs post injection by IVIS analysis. The series is classed as ADME, cell-based, UMUC3. The conditions noted are these: in vivo. The gist of the method:
as §1

Series [23] can be described thus: Drug uptake in human UM-UC-3 cells assessed as increase in gray value intensity at 500 nM after 48 hrs in presence of gleevec by Hoechst 33342 staining based fluorescence microscopy. In kind it is ADME, cell-based. Particulars: umuc3, 24 h, 0.5 µM, in the assay text read “after 24 hrs” for “after 48 hrs”. The essentials:
as §3

Series [24] in a line: Drug accumulation in lysosomes of human T24 cells at 500 nM formulated with 2% pluronic F-127 solution after 24 hrs by lysosphere green based fluorimetry. In kind it is ADME, subcellular, Lysosome. The conditions noted are these: t-24, 24 h, 0.5 µM.
Series [25] deals with T-24. In words: Photo-activated cytotoxicity against human T24 cells assessed as reduction in cell viability preincubated for 24 hrs followed by 1 J/cm2 light irradiation and measured after 48 hrs formulated with 1% tween 80 solution by MTT assay. In kind it is functional, cell-based. The conditions noted are these: T-24, light or radiation study. The essentials: as §2
The nature of series [26]: Drug accumulation in human UM-UC-3 cells at 500 nM formulated with 1% tween 80 solution after 24 hrs by CARY-fluorimetry. In kind it is ADME, cell-based. The conditions noted are these: umuc3, 24 h, 0.5 µM.
Series [27] is described as follows: Drug uptake in human UM-UC-3 cells assessed as increase in gray value intensity at 1 uM pretreated for 24 hrs followed by compound washout and measured after 4 hrs by Hoechst 33342 staining based fluorescence microscopy. The series is classed as ADME, cell-based. Particulars: umuc3, 4 h. The essentials:
as §4

Series [28] in a line: Drug accumulation in mitochondria of human T24 cells at 500 nM formulated with 2% pluronic F-127 solution after 24 hrs by mitotracker red based fluorimetry. In kind it is ADME. The conditions noted are these: t-24, 24 h, 0.5 µM.
The nature of series [29]: Drug uptake in human UM-UC-3 cells xenografted in SCID mouse at 50 uCi, iv measured at 110 min post injection by PET imaging analysis. Particulars: in vivo.

By IC50 is commonly meant the concentration needed to halve the response being measured. `CCC1=C(C)c2cc3[nH]c(cc4nc(c5c6[nH]c(cc1n2)c(C)c6C(=O)C5)[C@@H](CCC(=O)NCc1cccc(C#Cc2cccc(Nc5ncnc6cc(OCCOC)c(OCCOC)cc56)c2)c1)[C@@H]4C)c(C)c3C(C)OCc1cccc([127I])c1` (some centres undefined): the Drug uptake result in series [1] is “Active”; in series [2], “Active”; in series [3] it was “Active”; in [5], “Not Active”; in series [6] it was “Active”; in [8] it was “Active”. In addition, the Drug uptake entry in [9], in series [10], in series [12], in series [15], in series [20] and in series [21] was “Active” in each case. For the same compound, the Drug uptake result in series [22] is on record as “Active”; in [23], “Not Active”; in series [24], “Active”; in [26], “Active”; in series [27] it was “Not Active”; in series [28], “Active”. In addition, the IC50 in the series with UMUC3 [4] turned out to be 36.4 nM; in the series on T-24 [18], 315 nM; in the series with UMUC3 [19], 58.4 nM; in the series with T-24 [25] it was 137 nM. Further, the Activity in the series with UMUC3 [7] is on record as 55%; in the series with T-24 [13] it was “Non-Toxic”; in the series on UMUC3 [14], “Non-Toxic”. In the series with UMUC3 [11], the “fold change (FC)” value was determined as 4.5. The Stability entry in series [16] and in series [17] was “Stable” in each case.
As to `OC[C@H]1OC(O)[C@H]([18F])[C@@H](O)[C@@H]1O` (some centres undefined) [FLUDEOXYGLUCOSE F 18], in series [29], the Drug uptake result is “Not Active”.

For the origin of these results see ChEMBL document CHEMBL4400542, “Epidermal Growth Factor Receptor-Targeted Multifunctional Photosensitizers for Bladder Cancer Imaging and Photodynamic Therapy” (J Med Chem, 2019).
